# Assay results from different studies.
# Protocols differ between the studies behind these lines.
# Medium: Caco-2
Compound,conditions,endpoint,result
O=c1cc(-c2ccc(O)cc2)oc2c([C@@H]3O[C@H](CO)[C@@H](O)[C@H](O)[C@H]3O)c(O)cc(O)c12,200 µg/mL,Papp A→B,0.322 ×10⁻⁶ cm/s
COc1ccc(-c2cc(=O)c3c(O)cc(O[C@@H]4O[C@H](CO[C@@H]5O[C@@H](C)[C@H](O)[C@@H](O)[C@H]5O)[C@@H](O)[C@H](O)[C@H]4O)cc3o2)cc1O,"100 µg/mL, 2 h",Papp B→A,35.1 ×10⁻⁶ cm/s
Cc1cc(-c2ccnc3[nH]cc(F)c23)cc(F)c1[C@@]1(O)[C@H](C)CN(C2CCS(=O)(=O)CC2)C[C@@H]1C,10 µM,Papp,14.8 ×10⁻⁶ cm/s
O=S1(=O)OC(c2ccc(O)cc2)(c2ccc(O)cc2)c2ccccc21,,Papp,0.54 ×10⁻⁶ cm/s
C[C@@H]1O[C@@H](OC[C@H]2O[C@@H](Oc3c(-c4ccc(O)c(O)c4)oc4cc(O)cc(O)c4c3=O)[C@H](O)[C@@H](O)[C@@H]2O)[C@H](O)[C@H](O)[C@H]1O,50 µg/mL,Papp A→B,0.228 ×10⁻⁶ cm/s
CNC(=O)c1ccccc1Nc1cc(Nc2ccc(N3CCOCC3)cc2OC)ncc1C(F)(F)F,"20 µM, 2 h",Papp,18 ×10⁻⁶ cm/s
Cc1cc(C)c(CNC(=O)c2cc(Cl)c3c(c2C)O[C@@](C)([C@H]2CC[C@H](N(C)C)CC2)O3)c(=O)[nH]1,1 µM,Papp B→A,20.7 ×10⁻⁶ cm/s
Cc1cc(-c2ccnc3[nH]cc(F)c23)cc(F)c1[C@@]1(O)[C@H](C)CN(C(=O)CN)C[C@@H]1C,10 µM,Papp,5.2 ×10⁻⁶ cm/s
COc1ccc(CCC(=O)c2c(O)cc(O[C@@H]3O[C@H](CO)[C@@H](O)[C@H](O)[C@H]3O[C@@H]3O[C@@H](C)[C@H](O)[C@@H](O)[C@H]3O)cc2O)cc1O,"100 µg/mL, 2 h",Papp B→A,8.96 ×10⁻⁶ cm/s
O=C(Nc1ccc(OC(F)(F)F)cc1)N[C@H]1CC[C@H](Oc2ccc(C(=O)O)cc2)CC1,,Papp,4.76 ×10⁻⁶ cm/s
C[C@@H]1O[C@@H](OC[C@H]2O[C@@H](Oc3c(-c4ccc(OCCO)c(OCCO)c4)oc4cc(OCCO)cc(O)c4c3=O)[C@H](O)[C@@H](O)[C@@H]2O)[C@H](O)[C@H](O)[C@H]1O,"100 µg/mL, 2 h",Papp B→A,2.67 ×10⁻⁶ cm/s
O=C1CCC(N2Cc3cc(C4CCN(Cc5ccccc5)CC4)ccc3C2=O)C(=O)N1 (stereo not drawn),"10 µM, 2 h",Papp,8.1 ×10⁻⁶ cm/s
